Laboratory results taken from ChEMBL document CHEMBL1914438, “Synthesis and biological activity of novel N-cycloalkyl-(cycloalkylaryl)-2-[(3-R-2-oxo-2H-[1,2,4]triazino[2,3-c]quinazoline-6-yl)thio]acetamides” (2011).
Calls of active or inactive are those of the source. The calls are words filed in the database; no cut-off is given here.

Columns and labels:
Staphylococcus aureus [1] = assay: Antibacterial activity against Staphylococcus aureus at 1 to 5 mg/mL after 24 hrs by stiff-plate agar-diffusion method; format: functional, organism-based
Outline: (§1)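 Agar diffusion (stiff plate) with test substances at 5 mg/mL in grooves, allowed to diffuse into nutrient agar; inoculum 10^9 c.f.u./mL; bacteria incubated 24 h at 35 °C. Read-out: inhibition zone diameter (not sensitive 11–15 mm, sensitive 16–25 mm, highly sensitive >25 mm). Vancomycin and oxacillin as standards; three repeats.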

SR = assay: Cytotoxicity against human SR cells assessed as cell growth at 10^-5 M after 48 hrs by SRB assay; format: functional; conditions: read-out: Activity
Outline: (§2)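 NCI human tumor cell line panel from nine cancer types. Each line was inoculated and preincubated 24–48 h, then exposed to a single concentration (10^-5 M) for 48 h. Growth was read by sulforhodamine B protein staining, measured spectrophotometrically. Value reported as percent growth of treated cells relative to untreated controls.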

[2] = tested on: Photobacterium leiognathi; assay: Antibacterial activity against Photobacterium leiognathi Sh1 assessed as inhibition of bacterial luminescence at 0.1 mg/mL after 10 mins by bioluminometry-based chronic action test; format: functional; set-up: scale not given: the % may be the effect or the level left
Outline: (§3)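 Chronic (growth plus luminescence) test with P. leiognathi Sh1 at 10^5 cells/mL in chloride solution, compounds added in DMSO. After 10 min at 25 °C, growth medium added at 1:50 and the mix incubated 16–18 h at 30 °C. Luminescence then measured by bioluminometer as % of untreated control. Tetracycline reference.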

SK-OV-3 = assay: Cytotoxicity against human SKOV3 cells assessed as cell growth at 10^-5 M after 48 hrs by SRB assay; format: functional; conditions: SK-OV-3, 48 h, read-out: Activity; outline: as §2
UACC-257 = assay: Cytotoxicity against human UACC257 cells assessed as cell growth at 10^-5 M after 48 hrs by SRB assay; format: functional; conditions: UACC-257, 48 h, read-out: Activity; outline: as §2
EKVX = assay: Cytotoxicity against human EKVX cells assessed as cell growth at 10^-5 M after 48 hrs by SRB assay; format: functional; conditions: read-out: Activity
Outline: (§4)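 NCI 60-cell-line one-dose primary screen: cells inoculated and preincubated 24–48 h, then test agent added at a single 10^-5 M concentration for a further 48 h. Endpoint is sulforhodamine B protein staining read spectrophotometrically. Reported as percent growth relative to untreated control cells.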

MOLT-4 = assay: Cytotoxicity against human MOLT4 cells assessed as cell growth at 10^-5 M after 48 hrs by SRB assay; format: functional; conditions: MOLT-4, 48 h, read-out: Activity; outline: as §2
PC-3 = assay: Cytotoxicity against human PC3 cells assessed as cell growth at 10^-5 M after 48 hrs by SRB assay; format: functional; conditions: PC-3, 48 h, read-out: Activity; outline: as §2
Escherichia coli [3] = assay: Antibacterial activity against Escherichia coli at 1 to 5 mg/mL after 24 hrs by stiff-plate agar-diffusion method; format: functional, organism-based; outline: as §1
[4] = tested on: Photobacterium leiognathi; assay: Antibacterial activity against Photobacterium leiognathi Sh1 at 0.1 to 0.25 ug/mL; format: functional, organism-based
[5] = tested on: Photobacterium leiognathi; assay: Antibacterial activity against Photobacterium leiognathi Sh1 assessed as inhibition of bacterial luminescence at 0.25 mg/mL after 10 mins by bioluminometry-based chronic action test; format: functional; set-up: scale not given: the % may be the effect or the level left; outline: as §3
UO-31 = assay: Cytotoxicity against human UO31 cells assessed as cell growth at 10^-5 M after 48 hrs by SRB assay; format: functional; conditions: UO-31, 48 h, read-out: Activity; outline: as §2
K562 = assay: Cytotoxicity against human K562 cells assessed as cell growth at 10^-5 M after 48 hrs by SRB assay; format: functional; conditions: K562, 48 h, read-out: Activity; outline: as §4
CAKI-1 = assay: Cytotoxicity against human Caki1 cells assessed as cell growth at 10^-5 M after 48 hrs by SRB assay; format: functional; conditions: CAKI-1, 48 h, read-out: Activity; outline: as §4
SF-295 = assay: Cytotoxicity against human SF295 cells assessed as cell growth at 10^-5 M after 48 hrs by SRB assay; format: functional; conditions: SF-295, 48 h, read-out: Activity; outline: as §2
[6] = tested on: Photobacterium leiognathi; assay: Antibacterial activity against Photobacterium leiognathi Sh1 assessed as inhibition of bacterial luminescence at 0.025 mg/mL after 10 mins by bioluminometry-based chronic action test; format: functional; set-up: scale not given: the % may be the effect or the level left; outline: as §3
Mycobacterium [7] = assay: Antibacterial activity against Mycobacterium luteum at 1 to 5 mg/mL after 24 hrs by stiff-plate agar-diffusion method; format: functional, organism-based; outline: as §1
SNB-75 = assay: Cytotoxicity against human SNB75 cells assessed as cell growth at 10^-5 M after 48 hrs by SRB assay; format: functional; conditions: SNB-75, 48 h, read-out: Activity; outline: as §2
Aspergillus niger [8] = assay: Antifungal activity against Aspergillus niger at 1 to 5 mg/mL after 48 to 72 hrs by stiff-plate agar-diffusion method; format: functional, organism-based
Outline: (§5)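 Fungal plates run by stiff-plate agar diffusion, substances applied to grooves at 5 mg/mL; 10^9 c.f.u./mL cells; incubation 48–72 h at 28–30 °C. Inhibition zone diameter scored (11–15 mm not sensitive, 16–25 mm sensitive, >25 mm highly sensitive). Nystatin standard; experiments done three times.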

[9] = tested on: Photobacterium leiognathi; assay: Antibacterial activity against Photobacterium leiognathi Sh1 assessed as inhibition of bacterial luminescence at 0.1 mg/mL after 10 mins by bioluminometry-based acute action test; format: functional; set-up: scale not given: the % may be the effect or the level left
Outline: (§6)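 Marine P. leiognathi Sh1 (Azov Sea shrimp isolate) diluted in chloride solution to 10^5 cells/mL; compounds suspended in DMSO mixed with 1 mL bacterial suspension. Acute test: 10 min at 25 °C, then bioluminescence measured by bioluminometer as % of compound-free control. Tetracycline reference.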

A549 = assay: Cytotoxicity against human A549 cells assessed as cell growth at 10^-5 M after 48 hrs by SRB assay; format: functional; conditions: A549, 48 h, read-out: Activity; outline: as §4
[10] = tested on: Photobacterium leiognathi; assay: Antibacterial activity against Photobacterium leiognathi Sh1 assessed as inhibition of bacterial luminescence at 0.25 mg/mL after 10 mins by bioluminometry-based acute action test; format: functional; set-up: scale not given: the % may be the effect or the level left; outline: as §6
CCRF-CEM = assay: Cytotoxicity against human CCRF-CEM cells assessed as cell growth at 10^-5 M after 48 hrs by SRB assay; format: functional; conditions: read-out: Activity; outline: as §4
[11] = tested on: Photobacterium leiognathi; assay: Antibacterial activity against Photobacterium leiognathi Sh1 assessed as inhibition of bacterial luminescence at 0.025 mg/mL after 10 mins by bioluminometry-based acute action test; format: functional; set-up: scale not given: the % may be the effect or the level left; outline: as §6
SK-MEL-5 = assay: Cytotoxicity against human SK-MEL-5 cells assessed as cell growth at 10^-5 M after 48 hrs by SRB assay; format: functional; conditions: SK-MEL-5, 48 h, read-out: Activity; outline: as §2
Yamadazyma tenuis [12] = assay: Antifungal activity against Candida tenuis at 1 to 5 mg/mL after 48 to 72 hrs by stiff-plate agar-diffusion method; format: functional, organism-based; outline: as §5
Yamadazyma tenuis [13] = assay: Antifungal activity against Candida tenuis assessed as zone of inhibition at 0.5 mg/mL after 48 to 72 hrs by stiff-plate agar-diffusion method; format: functional; conditions: read-out: DIZ
Staphylococcus aureus [14] = assay: Antibacterial activity against Staphylococcus aureus assessed as zone of inhibition at 0.1 mg/mL after 24 hrs by stiff-plate agar-diffusion method; format: functional; conditions: read-out: DIZ
Mycobacterium [15] = assay: Antibacterial activity against Mycobacterium luteum assessed as zone of inhibition at 0.5 mg/mL after 24 hrs by stiff-plate agar-diffusion method; format: functional; conditions: read-out: DIZ
Yamadazyma tenuis [16] = assay: Antifungal activity against Candida tenuis assessed as zone of inhibition at 0.1 mg/mL after 48 to 72 hrs by stiff-plate agar-diffusion method; format: functional; conditions: read-out: DIZ
Escherichia coli [17] = assay: Antibacterial activity against Escherichia coli assessed as zone of inhibition at 0.1 mg/mL after 24 hrs by stiff-plate agar-diffusion method; format: functional; conditions: read-out: DIZ
Mycobacterium [18] = assay: Antibacterial activity against Mycobacterium luteum assessed as zone of inhibition at 0.1 mg/mL after 24 hrs by stiff-plate agar-diffusion method; format: functional; conditions: read-out: DIZ
Escherichia coli [19] = assay: Antibacterial activity against Escherichia coli assessed as zone of inhibition at 0.5 mg/mL after 24 hrs by stiff-plate agar-diffusion method; format: functional; conditions: read-out: DIZ
Aspergillus niger [20] = assay: Antifungal activity against Aspergillus niger assessed as zone of inhibition at 0.1 mg/mL after 48 to 72 hrs by stiff-plate agar-diffusion method; format: functional; conditions: read-out: DIZ
Aspergillus niger [21] = assay: Antifungal activity against Aspergillus niger assessed as zone of inhibition at 0.5 mg/mL after 48 to 72 hrs by stiff-plate agar-diffusion method; format: functional; conditions: read-out: DIZ
Staphylococcus aureus [22] = assay: Antibacterial activity against Staphylococcus aureus assessed as zone of inhibition at 0.5 mg/mL after 24 hrs by stiff-plate agar-diffusion method; format: functional; conditions: read-out: DIZ
[23] = in the assay text read “after 16 to 18 hrs” for “after 10 mins”

## Cc1ccc(-c2nn3c(SCC(=O)O)nc4ccccc4c3nc2=O)cc1
Staphylococcus aureus [1]
  Activity: inactive
SR
  growth at 10 µM: 68%
[2]; [23]
  Activity: 255.3%
SK-OV-3
  growth at 10 µM: 89.9%
UACC-257
  growth at 10 µM: 95.1%
EKVX
  growth at 10 µM: 95%
MOLT-4
  growth at 10 µM: 84.9%
PC-3
  growth at 10 µM: 86.5%
Escherichia coli [3]
  Activity: inactive
[4]
  Activity: inactive
[5]; [23]
  Activity: 0%
UO-31
  growth at 10 µM: 85.3%
K562
  growth at 10 µM: 94.5%
CAKI-1
  growth at 10 µM: 82.8%
SF-295
  growth at 10 µM: 84.3%
[6]; [23]
  Activity: 93.3%
Mycobacterium [7]
  Activity: inactive
SNB-75
  growth at 10 µM: 74.2%
Aspergillus niger [8]
  Activity: inactive
[9]
  Activity: 20%
A549
  growth at 10 µM: 96.5%
[10]
  Activity: 0%
CCRF-CEM
  growth at 10 µM: 95.6%
[11]
  Activity: 91.7%
SK-MEL-5
  growth at 10 µM: 96%
Yamadazyma tenuis [12]
  Activity: inactive

## COc1ccc(-c2nn3c(SCC(=O)Nc4ccc(C56CC7CC(CC(C7)C5)C6)cc4)nc4ccccc4c3nc2=O)cc1
Yamadazyma tenuis [13]
  zone of inhibition at 500 µg/mL: 0 mm
[2]
  Activity: 34.62%
Staphylococcus aureus [14]
  zone of inhibition at 100 µg/mL: 7 mm
Mycobacterium [15]
  zone of inhibition at 500 µg/mL: 0 mm
Yamadazyma tenuis [16]
  zone of inhibition at 100 µg/mL: 0 mm
[5]
  Activity: 76.92%
[6]
  Activity: 48.72%
Escherichia coli [17]
  zone of inhibition at 100 µg/mL: 0 mm
Mycobacterium [18]
  zone of inhibition at 100 µg/mL: 0 mm
[9]
  Activity: 59.57%
[10]
  Activity: 59.57%
Escherichia coli [19]
  zone of inhibition at 500 µg/mL: 0 mm
Aspergillus niger [20]
  zone of inhibition at 100 µg/mL: 0 mm
[11]
  Activity: 76.6%
Aspergillus niger [21]
  zone of inhibition at 500 µg/mL: 0 mm
Staphylococcus aureus [22]
  zone of inhibition at 500 µg/mL: 0 mm
